Hits are enriched below; roughly 2.5% of the tested compounds scored in any of these assays.
NR2E3 ag-1: inhibitors of NR2E3-RetCOR corepressor binding, primary screen, NR2E3 agonist project, biochemical, TR-FRET, GST-NR2E3, biotin-RetCOR; Photoreceptor-specific nuclear receptor (Homo sapiens), Q9Y5X4; 1536-well; inhibition of corepressor binding, % at 4.78 µM; 0.12% of 320,000 active; AID 2300, 2010;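 active = percent inhibition above the cutoff of mean plus 3 SD of all tested compounds, set per screening campaign, cut at about 20% in these data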
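Material: NR2E3–RetCOR corepressor complex / Incubation: Compound–protein incubation for 5 h at 4 °C / Dosing: compound at 4.8 µM, single dose / Detection: time-resolved FRET / Benchmarks: high control biotin, low control 0.6% DMSO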
ADAM17 inh: ADAM17 inhibitors, primary screen, biochemical, QFRET | Disintegrin and metalloproteinase domain-containing protein 17 (Homo sapiens), P78536 | recombinant ADAM17, EDANS/DABCYL FRET peptide cleavage | inhibition, % at 6.95 µM | 0.83% of 370,000 active | AID 720648, 2013;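 active = inhibition above the mean of compounds lying between control limits plus 3 SD, set per campaign, cut at about 8.5% in these data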
NR2E3 ag-2: NR2E3 agonists in two-hybrid cells, primary screen, cell-based, luminescence, CHO-S, Gal4-NCOR/VP16-NR2E3; Photoreceptor-specific nuclear receptor (Homo sapiens), Q9Y5X4; luciferase; inhibition of corepressor binding, % at 3.98 µM; 0.35% of 360,000 active; AID 602229, 2012;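 active = inhibition above the mean of all tested compounds plus 3 SD, cut at about 70% in these data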;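 note: higher means lower luciferase signal from less NR2E3 corepressor binding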
KLK7 zymogen act: proKLK7 zymogen activators, primary screen, biochemical, fluorescence intensity; purified proKLK7, EDANS-DABCYL substrate fluorescence; 100% is mature enzyme control, 0% vehicle; activation, % at 7 µM; 0.9% of 370,000 active;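 active = activation above the mean of all tested compounds plus 3 SD, computed per campaign excluding outliers beyond control limits, cut at about 13% in these data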
Target sequence (P49862 whole entry, looked up): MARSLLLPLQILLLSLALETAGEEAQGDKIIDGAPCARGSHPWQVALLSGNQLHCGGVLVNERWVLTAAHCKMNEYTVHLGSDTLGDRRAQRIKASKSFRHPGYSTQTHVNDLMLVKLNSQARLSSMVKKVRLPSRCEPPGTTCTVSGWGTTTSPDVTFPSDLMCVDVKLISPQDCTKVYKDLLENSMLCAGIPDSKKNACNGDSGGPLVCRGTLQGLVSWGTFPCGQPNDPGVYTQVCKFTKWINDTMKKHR
ADAM10 inh: human ADAM10 inhibitors, primary screen, biochemical, QFRET, HTS | AID 720582, 2013 | Disintegrin and metalloproteinase domain-containing protein 10 (Homo sapiens), O14672 | 0.62% of 370,000 active | recombinant ADAM10, EDANS/DABCYL FRET peptide cleavage, 3 h | inhibition, % at 7 µM;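 active = inhibition above a per-campaign cutoff equal to the mean of compounds falling between control-based bounds plus 3 SD, cut at about 20% in these data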
GASC-1 inh: inhibitors of GASC-1 histone demethylase, primary screen, biochemical, fluorescence, DELFIA europium; AID 2099, 2009; GST-JMJD2C(1-420) H3K9me3 demethylation; Lysine-specific demethylase 4C (Homo sapiens), Q9H3R0; inhibition, % at 2.35 µM; 0.069% of 330,000 active;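 active = more than half of a compound's replicate wells show inhibition beyond 50%, single wells judged on their own value; inconclusive = some, but no more than half, of replicates pass 50% inhibition; inactive = no replicate passes 50% inhibition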;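 note: signal counts dimethyl H3K9 product captured on neutravidin plate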
Target sequence (Q9H3R0 1-420 limits assumed): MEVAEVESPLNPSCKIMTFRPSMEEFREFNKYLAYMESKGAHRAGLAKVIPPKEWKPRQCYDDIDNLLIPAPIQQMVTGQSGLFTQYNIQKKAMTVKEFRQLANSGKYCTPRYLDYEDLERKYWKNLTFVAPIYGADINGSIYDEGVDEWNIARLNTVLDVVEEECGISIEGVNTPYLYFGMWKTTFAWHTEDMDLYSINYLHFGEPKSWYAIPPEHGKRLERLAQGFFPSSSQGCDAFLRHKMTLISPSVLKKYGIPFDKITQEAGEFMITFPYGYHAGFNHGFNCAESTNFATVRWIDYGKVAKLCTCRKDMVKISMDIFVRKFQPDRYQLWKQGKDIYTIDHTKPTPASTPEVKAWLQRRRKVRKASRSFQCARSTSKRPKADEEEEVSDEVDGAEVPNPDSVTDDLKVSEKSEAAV
KLK7 act conf: proKLK7 zymogen activators, confirmation, biochemical, fluorescence intensity, triplicate; shares compounds with KLK7 zymogen act; purified proKLK7, EDANS-DABCYL substrate fluorescence; scaled: vehicle 0, mature enzyme 100; activation, % at 7 µM; 68% of 3,200 active; AID 686949, 2013;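 active = activation, as change over the incubation, above the mean of all tested compounds plus 3 SD, cut at about 13% in these data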
EDANS-DABCYL int: EDANS-DABCYL substrate optical interference, artefact control for kallikrein-7 zymogen activator project, biochemical, fluorescence intensity, high throughput; 80% of 3,200 active; no enzyme, 4 h; solvent 0%, active enzyme control 100%; activation, % at 7 µM; shares compounds with KLK7 zymogen act; AID 686952, 2013;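 active = activation above the all-compound mean plus 3 SD, ignoring values outside control-based bounds, cut at about 4.8% in these data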;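 note: value is the 4 h activation minus the activation read at time zero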
EDANS interf: optically interferes with EDANS-DABCYL fluorescence, kallikrein-7 activator counter-screen; 20% of 250 active; EDANS-DABCYL peptide fluorescence interference, no enzyme; shares compounds with KLK7 zymogen act; EC50, µM;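 active = compounds that raise the fluorescence signal in this interference counterscreen, with EC50 at or below 10 µM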;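 note: intact quenched peptide substrate alone read at 355 nm excitation and 520 nm emission; signal is fluorescence gain from T0 to T4 after four hours at room temperature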
A number is an active result.

What do the screens show for `COc1cc(C=C2C(=O)C=CC2=O)ccc1O`?
ADAM17 inh: inactive; NR2E3 ag-2: inactive; KLK7 zymogen act: inactive; ADAM10 inh: inactive

Results for NC(=O)c1cc2ccc(O)cc2oc1=Nc1ccccc1 ?
ADAM17 inh: inactive; NR2E3 ag-2: inactive; KLK7 zymogen act: 40; ADAM10 inh: inactive; GASC-1 inh: inactive; KLK7 act conf: inactive; EDANS-DABCYL int: 7.9

Results for Cc1cc(N2CCOCC2)nc2ccc(NC(=S)N3CCCCC3C)cc12 (stereo unspecified) ?
NR2E3 ag-1: inactive; ADAM17 inh: inactive; NR2E3 ag-2: inactive; KLK7 zymogen act: 21; ADAM10 inh: inactive; GASC-1 inh: inactive; KLK7 act conf: inactive; EDANS-DABCYL int: 15

What do the screens show for `COc1ccc(-c2coc3cc(OC(=O)N4CCOCC4)ccc3c2=O)cc1`?
NR2E3 ag-1: inactive; ADAM17 inh: inactive; NR2E3 ag-2: inactive; KLK7 zymogen act: inactive; ADAM10 inh: inactive; GASC-1 inh: inactive

Results for CCOc1ccc(-c2cc(C(=O)NCCCN3CCOCC3)c3ccccc3n2)cc1 ?
NR2E3 ag-1: inactive; ADAM17 inh: inactive; NR2E3 ag-2: inactive; KLK7 zymogen act: 18; ADAM10 inh: inactive; GASC-1 inh: inactive; KLK7 act conf: inactive; EDANS-DABCYL int: 9.6

Results for COc1cc(C2Nc3ccccc3C(=O)N2c2ccc(Cl)cc2)c(Cl)cc1OCC(=O)O (stereo unspecified) ?
NR2E3 ag-1: inactive; ADAM17 inh: inactive; NR2E3 ag-2: inactive; KLK7 zymogen act: 22; ADAM10 inh: inactive; GASC-1 inh: inactive; KLK7 act conf: 26; EDANS-DABCYL int: 27

Results for COc1ccc(N/N=C(\C#N)C(N)=O)cc1 ?
NR2E3 ag-1: inactive; ADAM17 inh: inactive; NR2E3 ag-2: inactive; KLK7 zymogen act: inactive; ADAM10 inh: inactive; GASC-1 inh: inactive

Results for O=C(COC(=O)CNC(=O)c1ccccc1F)NC12CC3CC(CC(C3)C1)C2 ?
NR2E3 ag-1: inactive; ADAM17 inh: inactive; NR2E3 ag-2: inactive; KLK7 zymogen act: inactive; ADAM10 inh: inactive; GASC-1 inh: inactive

How did Brc1ccccc1OCCCCn1cnc2ccccc21 do in these assays?
NR2E3 ag-1: inactive; ADAM17 inh: inactive; NR2E3 ag-2: inactive; KLK7 zymogen act: inactive; ADAM10 inh: inactive; GASC-1 inh: inactive

How did CCOC(=O)CC(=O)NC1(Cc2ccc(O)cc2)CCCCC1 do in these assays?
NR2E3 ag-1: inactive; ADAM17 inh: inactive; NR2E3 ag-2: inactive; KLK7 zymogen act: inactive; ADAM10 inh: inactive; GASC-1 inh: inactive

Results for Cc1[nH]ccc(=O)c1Oc1ncc(C(F)(F)F)cc1Cl ?
NR2E3 ag-1: inactive; ADAM17 inh: inactive; NR2E3 ag-2: inactive; KLK7 zymogen act: inactive; ADAM10 inh: inactive; GASC-1 inh: inactive

What do the screens show for `COc1ccc(-c2cc(C(=O)NCCCN3CCCC3=O)c3ccccc3n2)cc1`?
NR2E3 ag-1: inactive; ADAM17 inh: inactive; NR2E3 ag-2: inactive; KLK7 zymogen act: 35; ADAM10 inh: inactive; GASC-1 inh: inactive; KLK7 act conf: 29; EDANS-DABCYL int: 31

What do the screens show for `CS(=O)(=O)Nc1ccc(-c2cn3cccnc3n2)cc1`?
NR2E3 ag-1: inactive; ADAM17 inh: inactive; NR2E3 ag-2: inactive; KLK7 zymogen act: 123; ADAM10 inh: inactive; KLK7 act conf: 39; EDANS-DABCYL int: 39

What do the screens show for `Cc1ccc(-c2cn3cccnc3n2)cc1`?
NR2E3 ag-1: inactive; ADAM17 inh: inactive; NR2E3 ag-2: inactive; KLK7 zymogen act: 85; ADAM10 inh: inactive; GASC-1 inh: inactive; KLK7 act conf: 64; EDANS-DABCYL int: 69

What do the screens show for `CCOc1ccc2c(c1)sc1nc(C(=O)OC)cc(=O)n12`?
NR2E3 ag-1: inactive; ADAM17 inh: inactive; NR2E3 ag-2: inactive; KLK7 zymogen act: 17; ADAM10 inh: inactive; GASC-1 inh: inactive; KLK7 act conf: 15; EDANS-DABCYL int: 16

What do the screens show for `COCCNC(=S)N(C)[C@H]1C[C@H]2c3[nH]c4ccccc4c3CCN2C(=O)[C@H]1[C@H](C)O`?
ADAM17 inh: inactive; KLK7 zymogen act: 51; ADAM10 inh: inactive; KLK7 act conf: 33; EDANS-DABCYL int: 34

How did CCCn1c(-c2cccs2)nc2nc3ccccc3nc21 do in these assays?
NR2E3 ag-1: inactive; ADAM17 inh: inactive; NR2E3 ag-2: inactive; KLK7 zymogen act: 41.5; ADAM10 inh: inactive; GASC-1 inh: inactive; KLK7 act conf: inactive; EDANS-DABCYL int: inactive

What do the screens show for `CC(C)OCCOc1ccc2oc(-c3ccco3)cc(=O)c2c1`?
NR2E3 ag-1: inactive; ADAM17 inh: inactive; NR2E3 ag-2: inactive; KLK7 zymogen act: 24.1; ADAM10 inh: inactive; GASC-1 inh: inactive; KLK7 act conf: 37.3; EDANS-DABCYL int: inactive; EDANS interf: inactive

What do the screens show for `C#CCN(C[C@@H]1[C@@H](OC(=O)NCC2CCCCC2)[C@@H](OC(=O)NCC2CCCCC2)Cn2c(=O)n(CCCCCC)c(=O)n21)S(=O)(=O)c1ccc(C)cc1`?
ADAM17 inh: inactive; NR2E3 ag-2: inactive; KLK7 zymogen act: inactive; ADAM10 inh: inactive

How did CCOC(=O)c1cnn2c(C)cc(-c3ccccc3)nc12 do in these assays?
NR2E3 ag-1: inactive; ADAM17 inh: inactive; NR2E3 ag-2: inactive; KLK7 zymogen act: 23.5; ADAM10 inh: inactive; GASC-1 inh: inactive; KLK7 act conf: 21.5; EDANS-DABCYL int: 31.7

What do the screens show for `O=c1c2ccccc2c(C=NC2CCS(=O)(=O)C2)c(O)n1-c1ccccc1` (stereo unspecified)?
NR2E3 ag-1: inactive; ADAM17 inh: inactive; NR2E3 ag-2: inactive; KLK7 zymogen act: 14; ADAM10 inh: inactive; GASC-1 inh: inactive; KLK7 act conf: 15; EDANS-DABCYL int: 16

How did CC(=O)N1c2ccccc2-c2nc3ccccc3n2C1C (stereo unspecified) do in these assays?
NR2E3 ag-1: inactive; ADAM17 inh: inactive; NR2E3 ag-2: inactive; KLK7 zymogen act: inactive; ADAM10 inh: inactive; GASC-1 inh: inactive
